Our source for the MIC and IC50 values is ChEMBL document CHEMBL3407339, “A novel series of thiazolyl-pyrazoline derivatives: synthesis and evaluation of antifungal activity, cytotoxicity and genotoxicity” (Eur J Med Chem, 2015).

For one experiment, the system named is Aspergillus flavus. Kind of experiment: Antifungal activity against Aspergillus flavus NRRL 980 after 72 hrs by broth microdilution assay. The settings on record: NRRL 980, 72 h. It is filed as functional. The method, boiled down: (§1)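 Compounds dissolved in DMSO, diluted in sterile distilled water from 4 to 0.0039 mg/mL. Molds grown on PDA at 25 °C for 5 days, suspended in double-strength PDB at 10⁵ spores/mL. Incubated at 25 °C for 72 h; mycelial growth read under stereo microscope. MIC = lowest concentration inhibiting visible growth. Ketoconazole reference.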

A further experiment deals with A549. Briefly: Antiproliferative activity against human A549 cells after 24 hrs by XTT assay. It is filed as functional, cell-based. The conditions noted are these: A549, 24 h. The method, boiled down: (§2)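 A549 cells in RPMI and NIH/3T3 cells in DMEM, each with fetal calf serum, antibiotics and 7.5% NaHCO₃, at 37 °C, 5% CO₂. Seeded at 20,000 cells/well, 24 h, then compounds added in medium at 500–3.9 doses (final DMSO <0.1%) for 24 h. XTT read after 3 h at 480 nm (ref 680 nm). IC₅₀ by non-linear regression; triplicates; cisplatin control.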
On the technique in general: Tetrazolium assays rely on reduction of a dye to a coloured formazan, in cell work by metabolically active cells.

Experiment [1] is described as follows: Cytotoxicity against mouse NIH/3T3 cells after 24 hrs by XTT assay. It is filed as cell-based. The conditions noted are these: NIH3T3, 24 h. The method, boiled down:
as §2

For another experiment, the system named is Aspergillus parasiticus. Briefly: Antifungal activity against Aspergillus parasiticus NRRL 465 after 72 hrs by broth microdilution assay. It is filed as functional. The conditions noted are these: NRRL 465, 72 h. The essentials:
as §1

Another experiment concerns Candida parapsilosis. Kind of experiment: Antifungal activity against Candida parapsilosis NRLL Y 12696 after 48 hrs by broth microdilution assay. The settings on record: Lodderomyces parapsilosis, NRLL Y 12696, 48 h. It is filed as functional. The essentials: (§3)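 Broth microdilution of DMSO stocks serially diluted in sterile water (4 to 0.0039 mg/mL). Yeasts grown on SDA at 37 °C for 24 h, suspended in double-strength PDB at 10⁵ spores/mL. Incubated at 37 °C for 48 h, then sprayed with 0.5% aqueous TTC. MIC = lowest concentration inhibiting visible growth. Ketoconazole reference.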
On the technique in general: Broth dilution looks for growth in wells or tubes with falling amounts of substance.

Another experiment has as its system Candida albicans. Briefly: Antifungal activity against Candida albicans ATCC 90028 after 48 hrs by broth microdilution assay. In kind it is functional. The settings on record: ATCC 90028, 48 h. The method, boiled down:
as §3

In the next experiment the test system is Aspergillus niger. Briefly: Antifungal activity against Aspergillus niger ATCC 1094 after 72 hrs by broth microdilution assay. In kind it is functional. The settings on record: ATCC 1094, 72 h. The method, boiled down:
as §1

A further experiment has as its system Candida tropicalis. Briefly: Antifungal activity against Candida tropicalis NRLL Y 12968 after 48 hrs by broth microdilution assay. It is filed as functional. The settings on record: NRLL Y 12968, 48 h. The essentials: as §3
For a further experiment, the system named is Fusarium solani. Briefly: Antifungal activity against Fusarium solani NRRL 13414 after 72 hrs by broth microdilution assay. It is filed as functional. The conditions noted are these: NRRL 13414, 72 h. The essentials: as §1
The test system of a further experiment is [Candida] zeylanoides. Briefly: Antifungal activity against Candida zeylanoides NRLL Y 1774 after 48 hrs by broth microdilution assay. It is filed as functional. The settings on record: Dujonia zeylanoides, NRLL Y 1774, 48 h. The method, boiled down:
as §3

For another experiment, the system named is Pichia kudriavzevii. Kind of experiment: Antifungal activity against Candida krusei NRLL Y 7179 after 48 hrs by broth microdilution assay. In kind it is functional. The conditions noted are these: NRLL Y 7179, 48 h. The method, boiled down: as §3
The subject of a further experiment is Nakaseomyces glabratus. Briefly: Antifungal activity against Candida glabrata clinical isolate after 48 hrs by broth microdilution assay. It is filed as functional. The essentials:
as §3

Converted amounts (≈) assume the structure as drawn.

For the molecule `Fc1ccc(-c2csc(N3N=C(c4ccc(Cl)s4)CC3c3ccc(F)cc3)n2)cc1` (configuration not stated), the MIC – broadly, the smallest concentration in the dilution series that meets the test's criterion for growth inhibition – against Aspergillus flavus was determined as 125 µg/mL (≈ 273 µM); against Aspergillus parasiticus, 250 µg/mL (≈ 546 µM); against Candida parapsilosis it was 250 µg/mL (≈ 546 µM); in the experiment on Candida albicans, 250 µg/mL (≈ 546 µM); with Aspergillus niger, 250 µg/mL (≈ 546 µM); against Candida tropicalis, 250 µg/mL (≈ 546 µM). The MIC (against Fusarium solani; in experiment [Candida] zeylanoides; with Pichia kudriavzevii; in the experiment on Nakaseomyces glabratus) was 250 µg/mL (≈ 546 µM) in each case. The IC50 (in the experiment with A549; in [1]) was above 500 µg/mL in each case.
